≈ marks a conversion by molar mass, not a printed value.
How the values were obtained:
[1] = system: Mycobacterium tuberculosis; assay: Antimycobacterial activity against Mycobacterium tuberculosis H37Rv ATCC 27294 by microplate alamar blue assay; format: functional, organism-based
Procedure, shortened: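 Strain grown in BACTEC 12B medium, broth microdilution with Alamar Blue read-out (TAACF protocol). Primary screen at 6.25 µg/mL; compounds reaching ≥90% growth inhibition retested in 10 twofold dilutions, typically from 100. MIC taken as the lowest concentration giving 90% fluorescence reduction relative to controls. Fluorescent compounds tested in BACTEC 460 radiometric system instead. Rifampin control.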

[2] = Cytotoxicity against african green monkey Vero cells after 72 hrs by celltiter-glo luminescent cell viability assay; format: cell-based; conditions: chlorocebus sabaeus
Procedure, shortened: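 VERO cells exposed to compounds for 72 h. Viability read from ATP content by luminescence. CC50 derived by curve fitting of dose–response curves.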

[3] = Selectivity index, ratio of CC50 african green monkey Vero cells to IC90 for Mycobacterium tuberculosis H37Rv ATCC 27294; format: toxicity, cell-based
Procedure, shortened: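 SI calculated as VERO CC50 (72 h luminescent ATP viability assay, curve-fitted) divided by the MABA MIC (90% fluorescence reduction endpoint) for H37Rv.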

Row | SMILES | IC50 [1] [µg/mL] | IC90 [1] [µg/mL] | CC50 at 72 h [2] [µg/mL] | selectivity ratio [3]
1 | Cc1c(C(=O)c2ccc(Br)cc2)oc2cc3occ(C=C4C(=O)NC(=O)NC4=O)c(=O)c3cc12 | 38.5 (≈ 73.9 µM) | 55.4 (≈ 106 µM) | – | –
2 | Cc1c(C(=O)c2ccc(Cl)cc2)oc2cc3occ(C=C4C(=O)NC(=S)NC4=O)c(=O)c3cc12 | 42 (≈ 85.3 µM) | 63.8 (≈ 129 µM) | – | –
3 | Cc1c(C(=O)c2ccccc2)oc2cc3occ(C=C4C(=O)NC(=S)NC4=O)c(=O)c3cc12 | > 100 | > 100 | – | –
4 | Cc1cc(=O)oc2cc3occ(C=C4C(=O)NC(=S)NC4=O)c(=O)c3cc12 | > 100 | > 100 | – | –
5 | Cc1c(C(=O)c2ccc(-c3ccccc3)cc2)oc2cc3occ(C=C4C(=O)NC(=O)NC4=O)c(=O)c3cc12 | > 100 | > 100 | – | –
6 | Cc1c(C(=O)c2ccc(Cl)cc2)oc2cc3occ(C=C4C(=O)NC(=O)NC4=O)c(=O)c3cc12 | 65.1 (≈ 136 µM) | 93 (≈ 195 µM) | – | –
7 | COc1ccc(C(=O)c2oc3cc4occ(C=C5C(=O)NC(=O)NC5=O)c(=O)c4cc3c2C)cc1 | > 100 | > 100 | – | –
8 | Cc1cc(=O)oc2cc3occ(C=C4C(=O)NC(=O)NC4=O)c(=O)c3cc12 | > 100 | > 100 | – | –
9 | NC(=O)c1cnccn1 [PYRAZINAMIDE] | – | > 20 | – | –
10 | COc1ccc(C(=O)c2oc3cc4occ(C=C5C(=O)NC(=S)NC5=O)c(=O)c4cc3c2C)cc1 | > 100 | > 100 | – | –
11 | Cc1ccc(C(=O)c2oc3cc4occ(C=C5C(=O)NC(=O)NC5=O)c(=O)c4cc3c2C)cc1 | 55.2 (≈ 121 µM) | 84.7 (≈ 186 µM) | – | –
12 | Cc1cc(=O)oc2c(C)c3occ(C=C4C(=O)NC(=O)NC4=O)c(=O)c3cc12 | 4.71 (≈ 12.4 µM) | 5.9 (≈ 15.5 µM) | 14.3 (≈ 37.5 µM) | 2.41

Reference: ChEMBL document CHEMBL1909596, “Synthesis and evaluation of chromenyl barbiturates and thiobarbiturates as potential antitubercular agents” (Bioorg Med Chem Lett, 2011)
